This passage reports IC50, Ki and Kd results from ChEMBL document CHEMBL3393001, “Flavonoids as noncompetitive inhibitors of Dengue virus NS2B-NS3 protease: inhibition kinetics and docking studies” (Bioorg Med Chem, 2015).

Test [1] can be described thus: Inhibition of dengue virus 2 NS2B-NS3 serine protease assessed as reduction in hydrolysis of Boc-Gly-Arg-Arg-7-amino-4-methylcumarin substrate. Set-up: species or system dengue virus type 2.
The nature of test [2]: Inhibition of dengue virus 2 NS2B-NS3 serine protease assessed as reduction in hydrolysis of Boc-Gly-Arg-Arg-7-amino-4-methylcumarin substrate by Dixon plot. Details: species or system dengue virus type 2. The method, boiled down: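 Recombinant DENV2 NS2B-NS3 at 47.63 nM in 200 mM Tris-HCl pH 9.5, 6 mM NaCl, 30% glycerol. Boc-Gly-Arg-Arg-AMC at 25–200 µM with inhibitor fixed at 10–32 µM; AMC release read at ex 380/em 460 nm. Analysed by Lineweaver-Burk and Dixon plots, with Ki = Kiapp/(1+[S]/Km), [S] […] Mean of three independent assays.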

The nature of test [3]: Inhibition of dengue virus 3 NS2B-NS3 serine protease assessed as reduction in hydrolysis of Boc-Gly-Arg-Arg-7-amino-4-methylcumarin substrate. Set-up: species or system dengue virus type 3. The method, boiled down:
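Recombinant DENV3 NS2B-NS3 (50 nM) was run in 50 mM Tris HCl pH 9.0 with 1 mM CHAPS and 100 substrate. Compounds in DMSO were screened at 50 final, with IC50 from serial dilutions over 0.5–200. Three independent determinations in duplicate; background-corrected 2-parameter fit (lower limit 0, upper 100).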

Test [4] in a line: Inhibition of dengue virus 3 NS2B-NS3 serine protease assessed as reduction in hydrolysis of Boc-Gly-Arg-Arg-7-amino-4-methylcumarin substrate by Dixon plot. Details: species or system dengue virus type 3.
Test [5] in a line: Non-competitive inhibition of dengue virus 2 NS2B-NS3 serine protease assessed as reduction in hydrolysis of Boc-Gly-Arg-Arg-7-amino-4-methylcumarin substrate by Lineweaver-Burk plot and Dixon plot. Details: species or system dengue virus type 2.
In another test the test system is dengue virus type 2. The test is described as follows: Antiviral activity against dengue virus 2 infected in african green monkey Vero cells assessed as reduction in viral replication dosed after adsorption with 200 FFU of virus for 1 hour by foci forming unit reduction assay. Format: functional, organism-based.
A short description of test [6]: Binding affinity to NT-647-NHS fluorescent dye-labeled dengue virus 3 NS2B-NS3 serine protease incubated for 10 mins by microscale thermophoresis method. Details: species or system dengue virus type 3. The method, boiled down: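 Recombinant DENV3 NS2B-NS3, dye-labeled, mixed 1:1 with ligand dilutions to a final 25 nM protein and 0.06–1000 µM ligand. Buffer: 50 mM Tris-HCl pH 9.0, 1 mM CHAPS, plus 10% DMSO and 0.05% Tween 20 on the ligand side only. After 10 min, capillary thermophoresis was measured. KD came from data fitting, mean of three independent assays.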

Molecules are shown by their SMILES. ≈ marks a conversion by molar mass, not a printed value.

On to `O=c1c(O[C@@H]2O[C@H](CO)[C@@H](O)[C@H](O)[C@H]2O)c(-c2ccc(O)c(O)c2)oc2cc(O)cc(O)c12` [ISOQUERCETIN], for which the IC50 was found to be 44 µM in test [1] and 42.4 µM in test [3]. Moreover, the Ki was 25.9 µM in test [2] and 37.1 µM in test [4].
Take `O=c1c(O)c(-c2cc(O)c(O)c(O)c2)oc2cc(O)cc(O)c12` [MYRICETIN]: the IC50 in test [1] amounted to 22.3 µM; in test [3] it was 29.3 µM. The Ki in test [5] came to 4.7 µM; in test [4] it was 25.7 µM.
In the case of `C[C@@H]1O[C@@H](Oc2c(-c3ccc(O)c(O)c3)oc3cc(O)cc(O)c3c2=O)[C@H](O)[C@H](O)[C@H]1O` [QUERCITRIN], the IC50 in test [1] is 43.6 µM; in test [3], 32 µM. The Ki is 25.7 µM in test [2] and 28 µM in test [4].
With `O.O=c1c(O)c(-c2ccc(O)c(O)c2)oc2cc(O)cc(O)c12` [QUERCETIN DIHYDRATE], the IC50 with dengue virus type 2 stood at 35.7 µg/mL; in test [1], 35.2 µM; in test [3], 22.7 µM. In addition, the inhibitory constant (Ki) was determined as 20.7 µM in test [2] and 19.9 µM in test [4]. For the same compound, the Kd in test [6] was 20 µM.
Take `O=c1cc(-c2ccccc2)oc2cc(O)c(O)c(O)c12` [BAICALEIN]: the IC50 with dengue virus type 2 came out at 6.46 µg/mL (≈ 23.9 µM).
Turning to `O=c1c(O)c(-c2ccc(O)cc2)oc2cc(O)cc(O)c12` [KAEMPFEROL], the IC50 in test [1] came out at 37.8 µM; in test [3], 27.7 µM. Further, the Ki in test [2] is 22.3 µM; in test [4], 24.2 µM.
Regarding `O=c1c(O)c(-c2ccc(O)c(O)c2)oc2cc(O)ccc12` [FISETIN], the IC50 in the test with dengue virus type 2 was 55 µg/mL (≈ 192 µM).

A word on the IC50: it is the concentration needed to halve the response being measured. The term Ki denotes the dissociation constant of the complex between target and ligand, obtained from inhibition or displacement. What is called Kd is the constant that tells how readily two partners part at equilibrium.
